How the values were obtained:
[1] = biological target: Telomerase reverse transcriptase (Homo sapiens) (UniProt O14746); assay: Inhibition of telomerase in human A-375 cells assessed as downregulation of telomerase concentration by measuring fold change incubated for 1 hrs by ELISA; type: cell-based
Method in brief: (§1)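 Human EGFR or telomerase measured by sandwich ELISA. Samples and standards incubated 90 min at 37 °C, then biotinylated detection antibody 1 h, avidin-HRP 30 min and substrate about 15 min, all at 37 °C. Reaction stopped and OD read at 450 nm. Concentration taken from the standard curve.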

HepG2 [2] = assay: Antiproliferative activity against human HepG2 cells assessed as growth inhibition at 100 ug/mL incubated for 48 hrs by SRB assay relative to control; type: functional; settings: read-out: GI
Method in brief: (§2)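 SRB assay: cells seeded at 3×10^3/well, allowed 24 h to attach, then exposed to 100 µg/mL for 48 h, three wells per concentration, DMSO 1% v/v vehicle control. Cells fixed with 20% trichloroacetic acid and stained with 0.4% SRB, then OD read at 570 nm. Survival fraction taken as treated OD/control OD.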

A-375 [3] = assay: Induction of apoptosis in human A-375 cells assessed as downregulation of CDK4 expression by measuring fold change at 5.04 microg/ml incubated for 1 hrs by ELISA; type: functional; settings: dose 5.04 µg/ml
Method in brief: (§3)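 Sandwich ELISA with plate precoated with capture antibody for each of caspase-3, -8, -9, CDK2, CDK4 and CDK6. Samples and a 7-point standard incubated 1 h at 37 °C, then biotinylated antibody 1 h, avidin-HRP 30 min and TMB 10-20 min. Reaction stopped with sulphuric acid and read at 450 nm. Duplicate readings, zero standard subtracted, amounts taken from the standard curve.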

[4] = Cytotoxicity against human HNO 97 cell line assessed as inhibition of cell growth incubated for 48 hrs by SRB assay; type: functional, cell-based; settings: HNO 97, 48 h
Method in brief: (§4)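 Cells plated at 3×10^3/well and left 24 h to attach. Treated at 12.5, 25, 50 and 62.5 µg/mL for 48 h, three wells per concentration, with DMSO (1% v/v) vehicle control. Fixed with 20% TCA, stained with 0.4% SRB, OD read at 570 nm. Survival fraction = treated OD/control OD. IC50 from sigmoidal dose-response curve fitting.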

A-375 [5] = assay: Induction of apoptosis in human A-375 cells assessed as downregulation of CDK6 expression by measuring fold change at 5.04 microg/ml incubated for 1 hrs by ELISA; type: functional; settings: dose 5.04 µg/ml; method in brief: as §3
Huh-7 = assay: Antiproliferative activity against human Huh-7 cells assessed as growth inhibition at 100 ug/mL incubated for 48 hrs by SRB assay relative to control; type: functional; settings: read-out: GI; method in brief: as §2
A-375 [6] = assay: Cell cycle arrest in human A-375 cells assessed as increase in accumulation of cells at G0/G1 phase at 3.1 microM incubated for 48 hrs by PI staining based flow cytometry analysis (reference value: 17.29 %)
A-375 [7] = assay: Induction of apoptosis in human A-375 cells assessed as upregulation of caspase 3 expression by measuring fold change at 5.04 microg/ml incubated for 1 hrs by ELISA; type: functional; settings: dose 5.04 µg/ml; method in brief: as §3
MG-63 = assay: Antiproliferative activity against human MG-63 cells assessed as growth inhibition at 100 ug/mL incubated for 48 hrs by SRB assay relative to control; type: functional; settings: read-out: GI; method in brief: as §2
A-375 [8] = assay: Antiproliferative activity against human A-375 cells assessed as growth inhibition at 100 ug/mL incubated for 48 hrs by SRB assay relative to control; type: functional; settings: read-out: GI; method in brief: as §2
HCT-116 [9] = assay: Antiproliferative activity against human HCT-116 cells assessed as growth inhibition at 100 ug/mL incubated for 48 hrs by SRB assay relative to control; type: functional; settings: read-out: GI; method in brief: as §2
HeLa = assay: Antiproliferative activity against human HeLa cells assessed as growth inhibition at 100 ug/mL incubated for 48 hrs by SRB assay relative to control; type: functional; settings: read-out: GI; method in brief: as §2
A-375 [10] = assay: Induction of apoptosis in human A-375 cells assessed as upregulation of caspase 9 expression by measuring fold change at 5.04 microg/ml incubated for 1 hrs by ELISA; type: functional; settings: dose 5.04 µg/ml; method in brief: as §3
HepG2 [11] = assay: Cytotoxicity against human HepG2 cells assessed as inhibition of cell growth incubated for 48 hrs by SRB assay; type: functional, cell-based; settings: HepG2, 48 h; method in brief: as §4
A-375 [12] = assay: Cytotoxicity against human A-375 cells assessed as inhibition of cell growth incubated for 48 hrs by SRB assay; type: functional, cell-based; settings: A-375, 48 h; method in brief: as §4
[13] = Antiproliferative activity against human HNO 97 cell line assessed as growth inhibition at 100 ug/mL incubated for 48 hrs by SRB assay relative to control; type: functional; settings: read-out: GI; method in brief: as §2
MCF7 = assay: Antiproliferative activity against human MCF7 cells assessed as growth inhibition at 100 ug/mL incubated for 48 hrs by SRB assay relative to control; type: functional; settings: read-out: GI; method in brief: as §2
[14] = biological target: Telomerase reverse transcriptase (Homo sapiens) (UniProt O14746); assay: Inhibition of telomerase in human A-375 cells assessed as protein concentration incubated for 1 hrs by ELISA (reference value: 3.56 ng/ml); type: cell-based; method in brief: as §1
[15] = biological target: Epidermal growth factor receptor (Homo sapiens) (UniProt P00533); assay: Inhibition of EGFR in human A-375 cells assessed as protein concentration incubated for 1 hrs by ELISA (reference value: 8.91 ng/ml); type: cell-based; method in brief: as §1
MDA-MB-468 = assay: Antiproliferative activity against human MDA-MB-468 cells assessed as growth inhibition at 100 ug/mL incubated for 48 hrs by SRB assay relative to control; type: functional; settings: read-out: GI; method in brief: as §2
Caco-2 = assay: Antiproliferative activity against human Caco-2 cells assessed as growth inhibition at 100 ug/mL incubated for 48 hrs by SRB assay relative to control; type: functional; settings: read-out: GI; method in brief: as §2
A-375 [16] = assay: Induction of apoptosis in human A-375 cells assessed as upregulation of caspase 8 expression by measuring fold change at 5.04 microg/ml incubated for 1 hrs by ELISA; type: functional; settings: dose 5.04 µg/ml; method in brief: as §3
A-375 [17] = assay: Induction of apoptosis in human A-375 cells assessed as downregulation of CDK2 expression by measuring fold change at 5.04 microg/ml incubated for 1 hrs by ELISA; type: functional; settings: dose 5.04 µg/ml; method in brief: as §3
HCT-116 [18] = assay: Cytotoxicity against human HCT-116 cells assessed as inhibition of cell growth incubated for 48 hrs by SRB assay; type: functional, cell-based; settings: HCT-116, 48 h; method in brief: as §4
[19] = Cytotoxicity against HSF cells assessed as growth inhibition at 100 ug/mL incubated for 48 hrs by SRB assay relative to control; type: toxicity, cell-based; settings: human, at 100 µg/mL, read-out: GI; method in brief: as §2
[20] = Cytotoxicity against human oral epithelial cells (OEC) assessed as growth inhibition at 100 ug/mL incubated for 48 hrs by SRB assay relative to control; type: toxicity, cell-based, Oral epithelial cell; settings: at 100 µg/mL, read-out: GI; method in brief: as §2
[21] = biological target: Epidermal growth factor receptor (Homo sapiens) (UniProt P00533); assay: Inhibition of EGFR in human A-375 cells assessed as downregulation of EGFR concentration by measuring fold change incubated for 1 hrs by ELISA; type: cell-based; method in brief: as §1
FaDu = assay: Antiproliferative activity against human FaDu cells assessed as growth inhibition at 100 ug/mL incubated for 48 hrs by SRB assay relative to control; type: functional; settings: read-out: GI; method in brief: as §2

Chain of Epidermal growth factor receptor (Homo sapiens) (P00533 whole entry): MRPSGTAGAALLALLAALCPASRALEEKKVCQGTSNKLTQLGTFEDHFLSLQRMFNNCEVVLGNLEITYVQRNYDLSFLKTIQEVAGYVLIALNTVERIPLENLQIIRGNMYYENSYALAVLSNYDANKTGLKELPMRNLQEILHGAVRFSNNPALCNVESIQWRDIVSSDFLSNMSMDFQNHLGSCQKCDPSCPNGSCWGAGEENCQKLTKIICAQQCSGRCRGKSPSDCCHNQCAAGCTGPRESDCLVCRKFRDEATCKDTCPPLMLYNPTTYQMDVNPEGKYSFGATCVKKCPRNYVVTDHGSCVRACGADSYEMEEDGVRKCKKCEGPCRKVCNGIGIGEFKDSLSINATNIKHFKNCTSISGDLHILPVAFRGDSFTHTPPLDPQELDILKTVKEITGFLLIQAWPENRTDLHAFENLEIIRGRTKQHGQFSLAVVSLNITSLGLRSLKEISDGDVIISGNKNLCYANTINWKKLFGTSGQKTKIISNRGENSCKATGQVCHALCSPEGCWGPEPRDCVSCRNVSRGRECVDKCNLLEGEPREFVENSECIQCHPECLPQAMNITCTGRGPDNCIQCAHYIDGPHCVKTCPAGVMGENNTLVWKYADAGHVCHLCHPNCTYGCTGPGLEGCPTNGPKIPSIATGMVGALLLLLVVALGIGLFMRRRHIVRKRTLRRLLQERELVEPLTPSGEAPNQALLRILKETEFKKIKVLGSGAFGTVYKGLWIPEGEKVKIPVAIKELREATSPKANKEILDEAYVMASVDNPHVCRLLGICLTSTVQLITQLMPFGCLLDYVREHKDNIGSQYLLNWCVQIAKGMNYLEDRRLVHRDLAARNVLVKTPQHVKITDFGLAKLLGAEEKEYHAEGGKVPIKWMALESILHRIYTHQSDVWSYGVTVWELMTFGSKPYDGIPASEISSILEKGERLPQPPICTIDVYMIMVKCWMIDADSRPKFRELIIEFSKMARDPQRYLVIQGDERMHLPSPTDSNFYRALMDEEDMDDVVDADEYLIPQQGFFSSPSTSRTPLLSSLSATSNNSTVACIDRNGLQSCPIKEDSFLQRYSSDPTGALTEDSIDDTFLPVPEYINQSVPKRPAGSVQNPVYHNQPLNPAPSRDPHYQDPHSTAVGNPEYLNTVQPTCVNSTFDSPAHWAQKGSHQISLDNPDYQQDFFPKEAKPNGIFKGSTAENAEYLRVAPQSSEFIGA
Chain of Telomerase reverse transcriptase (Homo sapiens) (O14746 whole entry): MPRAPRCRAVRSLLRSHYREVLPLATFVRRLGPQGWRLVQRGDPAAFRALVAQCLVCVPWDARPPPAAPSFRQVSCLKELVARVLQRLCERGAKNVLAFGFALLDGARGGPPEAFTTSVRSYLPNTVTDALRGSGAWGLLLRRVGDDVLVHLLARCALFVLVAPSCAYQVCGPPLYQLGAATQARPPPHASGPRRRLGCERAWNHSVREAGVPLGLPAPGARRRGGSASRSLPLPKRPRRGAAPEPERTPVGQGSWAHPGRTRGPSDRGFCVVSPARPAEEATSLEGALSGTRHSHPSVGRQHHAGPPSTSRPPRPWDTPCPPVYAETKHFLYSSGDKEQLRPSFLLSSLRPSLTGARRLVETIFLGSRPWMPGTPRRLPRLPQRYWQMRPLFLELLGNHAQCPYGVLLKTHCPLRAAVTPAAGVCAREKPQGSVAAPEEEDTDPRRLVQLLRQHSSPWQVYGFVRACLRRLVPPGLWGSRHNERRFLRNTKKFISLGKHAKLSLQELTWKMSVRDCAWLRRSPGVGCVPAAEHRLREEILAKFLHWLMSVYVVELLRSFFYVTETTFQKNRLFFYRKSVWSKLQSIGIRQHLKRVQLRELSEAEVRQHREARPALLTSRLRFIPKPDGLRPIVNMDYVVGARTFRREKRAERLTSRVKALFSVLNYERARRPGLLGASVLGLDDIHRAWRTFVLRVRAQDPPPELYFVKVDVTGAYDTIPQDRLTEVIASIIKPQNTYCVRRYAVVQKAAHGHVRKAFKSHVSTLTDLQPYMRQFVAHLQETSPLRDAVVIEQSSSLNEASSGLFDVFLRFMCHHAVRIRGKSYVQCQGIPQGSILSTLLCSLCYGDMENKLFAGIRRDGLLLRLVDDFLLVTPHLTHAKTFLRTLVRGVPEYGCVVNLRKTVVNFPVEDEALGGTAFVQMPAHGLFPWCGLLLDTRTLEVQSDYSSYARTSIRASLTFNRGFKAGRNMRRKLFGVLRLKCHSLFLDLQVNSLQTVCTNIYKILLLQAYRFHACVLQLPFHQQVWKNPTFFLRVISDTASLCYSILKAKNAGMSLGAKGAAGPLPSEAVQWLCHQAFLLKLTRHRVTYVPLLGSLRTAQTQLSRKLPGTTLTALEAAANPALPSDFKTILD

For COc1cccc(/C=N/NC(=O)c2nnn(-c3ccc(Cl)cc3)c2C)c1OC, which fold change (FC) [1] is on record?
The fold change (FC) was 2.72.

And the inhibition of growth at 100 µg/mL (HepG2 [2])?
Its inhibition of growth at 100 µg/mL is 80%.

And the “fold change (FC)” value (A-375 [3])?
The value was 2.01.

What about the IC50 [4] of the same compound?
Its IC50 is 13.3 µM.

And the “fold change (FC)” value (A-375 [5])?
Its value is 9.15.

What about the inhibition of growth at 100 µg/mL (Huh-7) of the same compound?
Its inhibition of growth at 100 µg/mL is 62%.

And the Activity (A-375 [6])?
The Activity was 78.39%.

And the “fold change (FC)” value (A-375 [7])?
Its value is 1.35.

What about the inhibition of growth at 100 µg/mL (MG-63) of the same compound?
Its inhibition of growth at 100 µg/mL is 65%.

And the inhibition of growth at 100 µg/mL (A-375 [8])?
Its inhibition of growth at 100 µg/mL is 85%.

What about the inhibition of growth at 100 µg/mL (HCT-116 [9]) of the same compound?
The inhibition of growth at 100 µg/mL was 82%.

And the inhibition of growth at 100 µg/mL (HeLa)?
Its inhibition of growth at 100 µg/mL is 63%.

What about the “fold change (FC)” value (A-375 [10]) of the same compound?
The value was 1.51.

And the IC50 (HepG2 [11])?
Its IC50 is 31.2 µM.

And the IC50 (A-375 [12])?
Its IC50 is 12.6 µM.

What about the inhibition of growth at 100 µg/mL [13] of the same compound?
Its inhibition of growth at 100 µg/mL is 72%.

And the inhibition of growth at 100 µg/mL (MCF7)?
The inhibition of growth at 100 µg/mL was 70%.

What about the Activity [14] of the same compound?
Its Activity is 1.31 ng/mL.

What about the Activity [15] of the same compound?
Its Activity is 3.45 ng/mL.

What about the inhibition of growth at 100 µg/mL (MDA-MB-468) of the same compound?
The inhibition of growth at 100 µg/mL was 69%.

And the inhibition of growth at 100 µg/mL (Caco-2)?
The inhibition of growth at 100 µg/mL was 55%.

And the “fold change (FC)” value (A-375 [16])?
Its value is 1.55.

What about the “fold change (FC)” value (A-375 [17]) of the same compound?
The value was 2.91.

What about the IC50 (HCT-116 [18]) of the same compound?
The IC50 was 13.3 µM.

What about the inhibition at 48 h, 100 ug/mL [19] of the same compound?
Its inhibition at 48 h, 100 ug/mL is 25%.

And the inhibition at 48 h, 100 ug/mL [20]?
Its inhibition at 48 h, 100 ug/mL is 37%.

And the fold change (FC) [21]?
Its fold change (FC) is 2.58.

What about the inhibition of growth at 100 µg/mL (FaDu) of the same compound?
The inhibition of growth at 100 µg/mL was 76%.

— ChEMBL document CHEMBL6182834, “Dual EGFR and telomerase inhibitory potential of new triazole tethered Schiff bases endowed with apoptosis: design, synthesis, and biological assessments” (RSC Med Chem, 2025)
